DNMT1 inh = blocks human DNA methyltransferase DNMT1; DNMT1 molecular beacon, Hinp1I cleavage, fluorescence; P26358; AID 588458; inhibition (reported as % activation of signal), % at 10 µM; actives 0.83% (n = 360,000); in the data active = inhibition above about 50%
SUMO1 PPI mod = SUMO1-SIM interaction modulation | inhibition, % at 20 µM | P63165 | actives 0.33% (n = 360,000) | SUMO1 binding to a labelled peptide, TR-FRET, 1 h; in the data active = inhibition above about 37%
Scp-1 inhibitor = inhibitors of human Scp-1 phosphatase; Q9GZU7; Recombinant Scp1, phosphopeptide, malachite green phosphate absorbance; inhibition, % at 20 µM; actives 0.88% (n = 340,000); AID 493091;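 active = inhibition above about 50% at 20 µM, limit read from the data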
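Incubation: 45 min enzyme reaction at room temperature / System: truncated SCP-1 phosphatase (76-261aa) / Reagent: Phospho 17-mer peptide substrate / Buffer or medium: Acidic Tris acetate buffer with magnesium and detergent / Signal: absorbance at 630 nm / Doses: one concentration, 20 µM, with 1.0% DMSO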
LMPTP block = LMPTP (human) inhibition; P24666; recombinant LMPTP-A, OMFP fluorogenic substrate, fluorescence intensity; inhibition, % at 20 µM; actives 0.22% (n = 360,000); AID 651560;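 active = compounds that cut the enzyme signal by at least half of the control window in the single-dose screen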
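Assay system: LMPTP-A phosphatase enzyme | Input: 0.625 nM enzyme | Also added: Fluorogenic phosphatase substrate OMFP at 400 µM final | Compound dosing: One test concentration per compound, 20 µM, with 3% DMSO overall | Schedule: 50 min enzyme reaction at room temperature, protected from light | Signal: Fluorescence intensity | Benchmarks: no-enzyme and uninhibited controls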
STEP inh = blocks human striatal-enriched tyrosine phosphatase. recombinant STEP, OMFP fluorogenic substrate, fluorescence. P54829. actives 0.25% (n = 360,000). AID 588621. inhibition, % at 20 µM;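 active = inhibition at 20 µM, scaled per plate between control wells, above about 37%, limit read from the data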
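medium = Bis-Tris buffer pH 6.0, 2.5 mM DTT, 0.005% Tween 20 | test system = STEP (striatal-enriched tyrosine phosphatase) enzyme, cell-free | measure = normalized % inhibition | compound dosing = 20 µM, 1% DMSO | also added = 25 µM OMFP | schedule = reaction 20 min, ambient temperature | measured by = fluorescence read at 480 nm ex / 540 nm em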
Scp-1 conf = Scp-1 (human) inhibition, single-dose confirmed; inhibition, % at 20 µM; shares compounds with Scp-1 inhibitor; actives 61% (n = 2,500); recombinant SCP-1 catalytic domain, phosphate release, malachite green absorbance
MG interference = counter-screen for Scp-1 inhibitors: colorimetric interference | shares compounds with Scp-1 inhibitor | Colorimetric interference counterscreen, malachite green absorbance 630 nm | apparent inhibition (interference), % at 20 µM | 2,500 tested, under 10 active | AID 540313;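 also: compounds added after enzyme reaction finished so only phosphate colour detection is probed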
Scp-1 Tm shift = Scp-1 (human) binding by thermal shift | shares compounds with Scp-1 inhibitor | Recombinant SCP1, Sypro Orange thermal shift Tm | thermal shift relative to vanadate control, % at 40 µM | actives 25% (n = 1,500) | AID 540329;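 active = substances whose mean melting-temperature shift, as a percentage of the reference inhibitor's shift, reaches about 5.3%, limit read from the data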
DNMT1 confirm = confirmation of human DNMT1 inhibitors | shares compounds with DNMT1 inh | DNMT1 molecular beacon HinP1I cleavage, fluorescence | inhibition, % at 10 µM | actives 8% (n = 2,300);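 active = average inhibition of at least 30% in the single-concentration confirmation test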
DNMT1 interf = beacon fluorescence artifact counter-screen | shares compounds with DNMT1 inh | actives 1% (n = 2,300) | activation (fluorescence interference), % at 10 µM | DNMT1 molecular beacon spectral interference counterscreen, fluorescence 485/520;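 active = activation of at least 30% at 10 µM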;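 also: DNMT1 catalytic domain with a HinP1I cleavage step and a FAM/dabcyl DNA beacon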
Hits are given with their value; . = inactive; / = no result given. Rows were chosen to be rich in hits. Some 1.7% of all compounds tested hit in one or more screens of this group.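 The calls were made as follows, unless noted: active = inhibition of at least 30% at 20 µM; inactive = the rest.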

SMILES	DNMT1 inh	SUMO1 PPI mod	Scp-1 inhibitor	LMPTP block	STEP inh	Scp-1 conf	MG interference	Scp-1 Tm shift	DNMT1 confirm	DNMT1 interf
CC(C)CC(NC(=O)C1CCCCC1)C(=O)NC(C)c1ccccc1 (stereo unspecified)	.	.	.	.	.	/	/	/	/	/
O=C1C2C(C(=O)N1/N=C/c1cc([N+](=O)[O-])c(O)cc1O)C1C=CC2C12CC2 (stereo unspecified)	83	.	64	.	.	64	.	5.9	.	.
Cc1ccc(NC(=O)CN2C(=O)N/C(=C/c3ccco3)C2=O)cc1	85.2	.	76.5	.	.	.	.	/	.	.
CCOC(=O)c1c(C)[nH]c(C(=O)OCC(=O)Nc2cc(Cl)ccc2OC)c1C	.	.	.	.	.	/	/	/	/	/
Cc1ccc(NC(=O)CN(C)C(=O)c2cc(-c3ccco3)nc3ccccc23)cc1	75	.	76	.	.	68	.	6.2	.	.
COc1ccc(Cc2c(-c3ccco3)nc3c(C)cc(Br)cn23)c(C)c1	.	.	/	.	.	/	/	/	/	/
COc1ccccc1CNc1nc(NCc2ccccc2OC)c2sccc2n1	.	.	/	.	.	/	/	/	/	/
Cc1cc(NC(=O)c2ccc(C)c([N+](=O)[O-])c2)no1	.	.	.	.	.	/	/	/	/	/
CCc1ccc(OCC(=O)N/N=C\c2ccco2)c([N+](=O)[O-])c1	81.2	.	79.6	.	.	47.2	.	.	.	.
Cc1ccc(NC(=O)CN2C(=O)N/C(=C/c3cc(C)n(-c4ccc(C(=O)O)cc4)c3C)C2=O)cc1	66.6	.	62.8	.	.	54.1	.	.	.	.
CC1CCCCC1NC(=O)COC(=O)c1c2c(nc3ccccc13)/C(=C\c1ccco1)CC2 (stereo unspecified)	85.4	.	50.2	50.4	.	60.5	.	9.4	.	.
CCCCOc1ccc(C2C(C(=O)c3ccc(C)o3)=C(O)C(=O)N2CC2CCCO2)cc1 (stereo unspecified)	.	.	.	.	.	/	/	/	/	/
c1coc(-c2nnc3sc(Cc4cccs4)nn23)c1	66.5	.	86.3	.	.	60.7	.	.	.	.
Cc1cc(F)ccc1S(=O)(=O)N1CCCOC1CNC(=O)C(=O)NC1CC1 (stereo unspecified)	.	.	.	.	.	/	/	/	/	/
O=C(O)c1cccc(-n2cccc2/C=C2/NC(=O)N(Cc3ccccc3F)C2=O)c1	81	.	52	.	.	75	.	.	.	.
CCc1ccc(S(=O)(=O)/N=C2\C=C(Nc3ccc(C(=O)O)cc3)C(=O)c3ccccc32)cc1	.	.	.	.	.	/	/	/	/	/
CSc1nsc(/C=C/Nc2ccc(F)cc2F)c1C#N	.	.	.	.	.	/	/	/	/	/
CCc1nn(CC(=O)NC2CCN(Cc3ccccc3)CC2)c(=O)c2cc3cc(F)ccc3n12	.	.	.	.	.	/	/	/	/	/
Cc1nn(Cc2ccc(Cl)cc2)c(C)c1NC(=O)c1cc(-c2ccc3c(c2)OCO3)on1	.	.	.	.	.	/	/	/	/	/
COc1ccc(-c2csc(NC(=S)NC(=O)c3cccs3)n2)cc1Br	.	.	.	.	.	/	/	/	/	/
COc1ccccc1N1C(=N)S/C(=C\c2ccc(-c3ccccc3C(=O)O)o2)C1=O	73.4	.	61.6	.	.	48.6	.	8.3	.	.
CC(OC(=O)/C=C/c1ccccc1Cl)C(=O)NC1CCCCC1C (stereo unspecified)	.	.	.	.	.	/	/	/	/	/
CCn1c(SCC(=O)O)nc2sc3c(c2c1=O)CCC3	71.1	.	72.9	.	.	50.0	.	.	.	.
Nc1c(N2CCOCC2)cc(Cl)c2nonc12	.	.	.	.	.	/	/	/	/	/
CC[N+](CC)(CC)CCCCOc1ccc2c(c1)C(=O)c1cc(OCCCC[N+](CC)(CC)CC)ccc1-2	50	.	99	.	.	.	.	/	.	.
SMILES	DNMT1 inh	SUMO1 PPI mod	Scp-1 inhibitor	LMPTP block	STEP inh	Scp-1 conf	MG interference	Scp-1 Tm shift	DNMT1 confirm	DNMT1 interf
N#Cc1ccccc1S(=O)(=O)N1CCN(C(=O)c2cc3c(s2)CCC3)CC1	56	.	98	.	.	70	.	.	.	.
O=C(O)c1cnn(-c2nc(-c3ccc(Br)cc3)cs2)c1C(F)(F)F	.	.	.	.	.	/	/	/	/	/
CC1CC(CC(=O)Nc2nc(-c3ccccc3)cs2)C(=O)O1 (stereo unspecified)	.	.	.	.	.	.	.	/	/	/
COc1ccc(C(CC(=O)N2CCCC(C)C2)c2c(OC)cc(OC)c3c(-c4ccccc4)cc(=O)oc23)cc1 (stereo unspecified)	89.1	.	58.5	.	.	62.0	.	.	.	.
COc1cccc(-c2[nH]nc3c2C(c2ccsc2)C(C#N)=C(N)O3)c1 (stereo unspecified)	.	.	.	.	.	/	/	/	/	/
Cc1ccc(NC(=O)/C(=C/c2cccs2)NC(=O)c2ccco2)cc1	.	.	.	.	.	/	/	/	/	/
COc1cccc(NC(=O)CN(C)C(=O)c2cc(-c3ccco3)nc3ccccc23)c1	55	.	64	.	.	61	.	5.3	.	.
C=CCn1c(SCC(=O)N2CCCC2)nc2scc(-c3cccs3)c2c1=O	.	.	.	.	.	/	/	/	/	/
COc1ccc(S(=O)(=O)N2CCOCC2)cc1C(=O)N(C)CCOc1ccc(Cl)cc1	.	.	.	.	.	/	/	/	/	/
O=C(C1CCCCC1)N1CCN(S(=O)(=O)c2cccc([N+](=O)[O-])c2)CC1	.	.	.	.	.	/	/	/	/	/
CCN(C[C@H]1N[C@@](CC)(C(=O)OC)[C@H]2C(=O)N(Cc3ccccc3)C(=O)[C@@H]12)C(=O)C1CCCCC1	.	.	.	.	.	/	/	/	/	/
Cc1cc(NC(=O)c2ccco2)sc1C	.	.	.	.	.	/	/	/	/	/
Cc1ccc(/C=C2/Sc3ccc(C(=O)N4CCN(c5ccccn5)CC4)cc3NC2=O)cc1	.	.	.	.	.	/	/	/	/	/
Cc1cccc(C(=O)Nc2ccc(C(=O)N/N=C/c3ccco3)cc2)c1	71.8	.	77.0	.	.	56.0	.	.	.	.
N=C1C(c2nc3ccccc3s2)=C(O)CN1NC(=O)c1ccccc1[N+](=O)[O-]	.	.	.	.	.	/	/	/	/	/
N=C1/C(=C/c2ccco2)C(=O)N=C2SC(CC(=O)N3CCCC3)=NN12	64	.	73	.	.	63	.	.	.	.
CCn1c(SCC(=O)OC)nc2sc3c(c2c1=O)CCC3	70.2	.	57.4	.	.	63.9	.	.	.	.
